Compound activity as filed in PubChem.
PMI act hi M6P: PMI (human) activation, high substrate; AID 1216; actives 0.34% (n = 190,000); activation factor at 20 µM; P34949; coupled PMI enzyme assay, resazurin fluorescence, 20 min; hits give high values; 1 = untreated enzyme, 0 = substrate-free blank;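 active = activation factor of 2 or more at 20 µM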
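Technique: Diaphorase-driven resazurin-to-resorufin fluorescence, excitation 544, emission 590 nm | Assay system: Human PMI in coupled enzyme assay | Times: Enzyme reaction with compound 20 min at room temperature | Medium: HEPES-buffered pH 7.4 with magnesium and detergent | Reagent: Mannose-6-phosphate 1.0 mM (near-saturating) plus 0.22 mM NADP+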
PMI activator: phosphomannose isomerase (human) activation; purified human PMI, coupled resazurin fluorescence, 20 min; hits give high values; 1 = vehicle control, 0 substrate-free wells; activation factor at 20 µM; actives 0.005% (n = 190,000); AID 1214;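 active = activation factor of 2 or more at 20 µM, relative to plate controls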
WT yeast gro inh: growth inhibition of WT yeast, mitochondrial fusion screen | mitochondrial fusion phenotypic screen, WT strain | inhibition, % at 10 µM | actives 2.1% (n = 190,000); in the data active = inhibition above about 58%; tested in S. cerevisiae
m-calpain inh: blocks pig calpain II enzyme activity; purified calpain II, fluorogenic peptide substrate, 30 min; inhibition, % at 16 µM; actives 0.37% (n = 220,000);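 active = inhibition above about 50%, limit read from the data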
L major viab: Leishmania major promastigote growth inhibition | Leishmania major promastigotes, resazurin fluorescence viability | inhibition, % at 10 µM | actives 9% (n = 200,000); in the data active = inhibition above about 50%;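 also: promastigotes grown with compound for 44 hours at 28 °C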
Rad51 HR inh: blocks human Rad51 in homologous recombination; inhibition, % at 10 µM; actives 0.085% (n = 200,000); hRad51 DNA strand exchange, fluorescence dequenching;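 active = inhibition above 40% at the single screening dose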;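 also: 0% = DMSO control wells and 100% = blanks with heterologous ssDNA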
Target sequence (Q06609 whole entry, looked up): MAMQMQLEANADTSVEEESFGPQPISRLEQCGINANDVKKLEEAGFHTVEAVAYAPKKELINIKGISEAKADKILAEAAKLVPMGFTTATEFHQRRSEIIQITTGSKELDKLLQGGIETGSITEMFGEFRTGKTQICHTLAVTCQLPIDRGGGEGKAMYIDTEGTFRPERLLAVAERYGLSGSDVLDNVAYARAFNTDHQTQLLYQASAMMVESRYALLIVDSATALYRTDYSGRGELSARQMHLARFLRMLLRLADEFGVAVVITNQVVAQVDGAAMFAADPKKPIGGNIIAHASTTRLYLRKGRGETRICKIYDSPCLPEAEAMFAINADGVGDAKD
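Assay system: Human Rad51 nucleoprotein filaments preassembled on unlabelled ssDNA | Reagent: Donor/quencher-labelled 47-bp dsDNA substrate | Doses: One concentration, 10 µM final | Times: 37 °C 15-min filament assembly, 30-min compound preincubation, 15-min exchange | Technique: Fluorescein emission 520 nm, excitation 485 nm | Benchmarks: Plate control and blank wells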
Lmaj promast 1uM: L. major promastigote growth inhibition, 1 uM repeat; actives 13% (n = 1,100); inhibition, % at 1 µM; shares compounds with L major viab; resazurin fluorescence, 48 h;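 active = inhibition above about 50% in both repeat tests, limit read from the data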
Starred values were filed as active, the others as inactive; i = inactive; x = no result shown. Compounds with a hit are over-represented: about 9.8% of the library has one in this group of screens.

SMILES	PMI act hi M6P	PMI activator	WT yeast gro inh	m-calpain inh	L major viab	Rad51 HR inh	Lmaj promast 1uM
CC(C)C1N=C(c2ccc3c(c2)OCO3)CC(c2ccccc2O)N1 (stereo not drawn)	0.9	0.8	18	-28	99*	7	26
CC1CC2(C)Oc3ccccc3CC2C(C)C1CNCCCN(C)C (stereo not drawn)	1.1	1.1	9	-8	100*	4	23
CC(C)C(O)(C#CCN1CCCCC1)c1ccccc1 (stereo not drawn)	1	1	10	17	93*	6	21
C=CCSC(=S)NC1CCS(=O)(=O)C1 (stereo not drawn)	0.5	0.9	-14	3	93*	14	6
CN1CCN(/N=C/c2ccc(-c3ccccc3)cc2)CC1	1.1	1.1	14	9	98*	-4	-23
CCOC(=O)N1CCN(C(=O)c2sc3nc(-c4ccc(F)cc4)cn3c2C)CC1	1	1	3	11	1	x	x
Cc1nc2ccccn2c1-c1ccnn1S(=O)(=O)c1ccc(F)cc1	x	x	x	-5	x	-7	x
Cc1ccc(C(=O)OCC(=O)c2ccc(Cl)s2)s1	0.9	0.8	26	-5	92*	-2	-8
O=c1cc(O)nc(-c2ccc(Cl)cc2)s1	1	0.8	4	13	-8	-27	x
N#Cc1ccc(OCC(=O)OCC(=O)Nc2cc(C(F)(F)F)ccc2N2CCOCC2)cc1	1	0.9	-5	-15	1	-2	x
CCCNC(=O)c1ccc2c(c1)C1C3CCC(C3)C1C(c1ccccc1)N2 (stereo not drawn)	0.9	0.8	62*	-37	81*	5	3
Cc1ccc(-c2nnc3n2N=C(c2ccc(Br)cc2)CS3)cc1	1.1	1.1	14	0	0	-5	x
O=C(CCN1C(=O)COc2ccccc21)NCc1cccnc1	1	1.1	-5	-12	-3	10	x
CC(C)(C)OC(=O)N1CCC(CNC(=O)Nc2ccccc2)CC1	x	x	x	-27	x	23	x
Cn1cc(/C=C/C(=O)c2ccccc2)c2ccccc21	x	x	x	35	x	-12	x
Cc1cc(-c2ccccc2)cc(-c2ccccc2)[n+]1C	1	1.1	-11	-3	59*	3	7
COc1cc(C2NC(=O)C(C#N)=C(Nc3cccc(C)c3)S2)ccc1O (stereo not drawn)	x	x	x	16	x	-7	x
C=CCCC(=O)Nc1nc(C)c(-c2csc(Nc3cc(Cl)ccc3OC)n2)s1	0.8	0.8	38	-30	33	1	x
N/N=C(\c1ccccc1)C12CN3CN(CN(C3)C1)C2	1.1	0.9	-9	-1	52*	4	-14
CN1C(=O)/C(=C2\SC(N3CCCCCC3)=NC2=O)c2ccccc21	1	0.9	18	12	35	-8	x
CCOC(=O)C1CCCN(Cc2cccc(Cl)c2)C1 (stereo not drawn)	1.2	1.2	0	18	-1	-1	x
Nc1nc(-c2cccs2)c(NC(=O)c2ccccc2)s1	0.9	0.9	-7	4	86*	-10	-8
CN1CCc2c(sc3c2C(=O)NC(c2cccs2)N3)C1 (stereo not drawn)	0.9	0.9	-9	-52	5	-11	x
CCN(CC)CC(=O)c1ccc(-c2ccccc2)cc1	1.8	1.4	-9	-56	18	1	x
Cc1ccc(OCC(=O)NCCN2CCCC2)cc1	0.9	0.9	-7	-31	10	-1	x
SMILES	PMI act hi M6P	PMI activator	WT yeast gro inh	m-calpain inh	L major viab	Rad51 HR inh	Lmaj promast 1uM
COC(=O)c1sc2ccccc2c1NC(=O)c1ccc(S(=O)(=O)N2CCC(C)CC2)cc1	1	0.8	7	-53	7	3	x
C=CCSC1=NN2CCS(=O)(=O)N=C2S1	1	1.1	-14	-15	100*	11	-8
O=C(Cn1nc(Cc2cccnc2)c2ccccc2c1=O)NCc1ccc(F)cc1	1	1	-5	-8	-8	-5	x
Cc1ccc(-c2c[n+](CC(=O)Nc3ccccc3C)c3n2CCC3)cc1	x	x	x	-4	x	2	x
CCCS(=O)(=O)c1c(S(=O)(=O)CCC)c2c3ccccc3ccn2c1C(=O)OC	0.9	0.8	8	-80	82*	-2	0
O=c1cc(NS(=O)(=O)c2ccccc2)nc(SCc2ccccc2Cl)[nH]1	1.1	0.9	0	11	0	7	x
CC(=O)Nc1cccc(Oc2cc(C#N)c(C#N)cc2N2CCCCCC2)c1	0.8	0.7	0	-96	61*	-11	0
Cc1cc(C)n(CCC(=O)Nc2cccc(F)c2)n1	0.9	1	3	-20	-2	8	x
CC1CCCCC1NC(=O)C1CC=CCC1C(=O)O (stereo not drawn)	1	1	-20	5	55*	0	-16
CCC(C)(C)NC(=O)C(c1ccncc1)N(C(=O)c1sc(C)nc1C)c1ccc(C)cc1 (stereo not drawn)	1	1	-11	28	-3	-9	x
CCN1/C(=N\N)c2cccc3cccc1c23	1.1	1.5	9	-13	7	-19	x
Cc1nc(-c2cn[nH]c2)c2cc(C)oc2n1	1.1	1	-1	-58	62*	5	-8
CC(=O)c1c(C)nc2cc(Cl)ccc2c1N	0.8	0.8	12	20	50*	x	20
O=C(Nc1nc(-c2ccco2)cs1)c1ccccc1	0.7	0.8	18	-18	3	-6	x
O=C(CSc1nc2ccccc2n1S(=O)(=O)c1ccccc1)N1CCCC1	1.1	1.1	-2	-2	11	1	x
COC(=O)c1cccc2c1-c1ccccc1/C2=N/O	0.9	0.9	23	-14	70*	x	-29
Cc1ccc2[nH]c3c(c2c1)CCc1cn[nH]c1-3	0.4	0.3	17	-99	52*	x	-8
CC(SCC(=O)NC12CC3CC(CC(C3)C1)C2)C(=O)O (stereo not drawn)	1.1	1	-9	2	56*	1	0
COc1ccc(N(CC(=O)Nc2cccc(N(C)S(C)(=O)=O)c2)S(=O)(=O)c2ccccc2)cc1Cl	1	0.9	3	-55	56*	-14	-6
CN1CCCN(C2C3CC4CC(C3)CC2C4)CC1 (stereo not drawn)	1	0.9	32	5	52*	x	-12
CCn1c(CNC(=O)c2ccco2)nnc1SCC(=O)Nc1cc(C)c(C)cc1Br	1.1	1	-16	9	0	5	x
Cc1ccc(/C=C(\C#N)c2nn(-c3ccccc3)c(N)c2C#N)cc1	0.9	0.8	-3	20	65*	2	-6
CCCCCCCCCCCCCCCC[n+]1ccc(C(N)=O)cc1	1.2	0.7	99*	72*	100*	4	9
O=[N+]([O-])c1cc(S(=O)(=O)NC2=NCCCCC2)ccc1NCC1CCCCC1	1	0.9	38	1	4	-2	x
